Activity calls are given as the source filed them.
Assays:
Rattus norvegicus [1] = species on record: Rattus norvegicus; experiment: Displacement of [3H]BTX-B from VGSC site 2 in rat forebrain membranes at 40 uM incubated at 37 degC for 60 mins; assay type: cell membranes; conditions: Brain, Membrane
[2] = Drug localization in Sprague-Dawley rat dorsal root ganglions at 100 uM using dansylated compound by two photon confocal microscopy; assay type: ADME, tissue-based, Dorsal root ganglion
[3] = target: Sodium channel protein type 2 subunit alpha (Homo sapiens) (UniProt Q99250); experiment: Inhibition of human NaV1.2 expressed in HEK293 cells at 10 uM using sodium currents elicited through depolarizing step from holding potential of -100 mV to +10 mV for 25 ms at 15 s intervals by whole cell patch clamp method; assay type: cell-based
Summary of the method: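 HEK293 cells stably expressing hNav1.2 were studied by whole-cell patch clamp at 20–22 °C with at least 75% series resistance compensation. Compound came from a 100 mM DMSO stock diluted in perfusion solution (final DMSO at most 0.1%). It was applied after a 3 min control period until current reached steady state. Result expressed as mean percent block ± SEM.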

Rattus norvegicus [4] = experiment: Antinociceptive effect in Sprague-Dawley rat model of sciatic nerve constriction-induced neuropathic pain model assessed as reduction in threshold to von Frey filaments applied to affected hind paw at 50 mg/kg, sc measured 2 hrs post dose; assay type: functional, organism-based; design: dose 50 mg/kg
Summary of the method: (§1)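 Adult female Sprague-Dawley rats (150 g at start) with unilateral sciatic nerve ligation; only animals with significant allodynia were used. Drug dissolved in DMSO and diluted in PEG400 to a 200 mg/ml stock, then diluted in PEG400/PBS and given subcutaneously. Von Frey withdrawal threshold measured by the up-and-down method 2 h post-dose. n = 5 per group, vehicle controls; one-way ANOVA with Tukey post hoc tests.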

Rattus norvegicus [5] = experiment: Antinociceptive effect in Sprague-Dawley rat model of sciatic nerve constriction-induced neuropathic pain model assessed as reduction in threshold to von Frey filaments applied to affected hind paw at 100 mg/kg, sc measured 2 hrs post dose; assay type: functional, organism-based; design: dose 100 mg/kg; summary of the method: as §1
Rattus norvegicus [6] = experiment: Anticonvulsant effect in Sprague-Dawley rat epileptic model assessed as increase in seizure thresholds at 50 mg/kg, po dosed before seizure induction by maximal electroshock test; assay type: functional, organism-based; design: dose 50 mg/kg
Rattus norvegicus [7] = experiment: Anticonvulsant effect in Sprague-Dawley rat epileptic model assessed as increase in seizure thresholds at 50 mg/kg, po dosed before seizure induction by subcutaneous metrazol seizure threshold test; assay type: functional, organism-based; design: dose 50 mg/kg
Summary of the method: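 Rats pretreated orally with 50 mg/kg of test compound, then seizures induced by subcutaneous Metrazol (scMET) injection; testing done through the NINDS anticonvulsant screening program.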

Rattus norvegicus [8] = experiment: Antinociceptive effect in Sprague-Dawley rat model of sciatic nerve constriction-induced neuropathic pain model assessed as […] to von Frey filaments applied to affected hind paw at 30 mg/kg, sc measured 2 hrs post dose; assay type: functional, organism-based; design: dose 30 mg/kg

Sequence of Sodium channel protein type 2 subunit alpha (Homo sapiens) (Q99250 whole entry, looked up, the tested form may be a part): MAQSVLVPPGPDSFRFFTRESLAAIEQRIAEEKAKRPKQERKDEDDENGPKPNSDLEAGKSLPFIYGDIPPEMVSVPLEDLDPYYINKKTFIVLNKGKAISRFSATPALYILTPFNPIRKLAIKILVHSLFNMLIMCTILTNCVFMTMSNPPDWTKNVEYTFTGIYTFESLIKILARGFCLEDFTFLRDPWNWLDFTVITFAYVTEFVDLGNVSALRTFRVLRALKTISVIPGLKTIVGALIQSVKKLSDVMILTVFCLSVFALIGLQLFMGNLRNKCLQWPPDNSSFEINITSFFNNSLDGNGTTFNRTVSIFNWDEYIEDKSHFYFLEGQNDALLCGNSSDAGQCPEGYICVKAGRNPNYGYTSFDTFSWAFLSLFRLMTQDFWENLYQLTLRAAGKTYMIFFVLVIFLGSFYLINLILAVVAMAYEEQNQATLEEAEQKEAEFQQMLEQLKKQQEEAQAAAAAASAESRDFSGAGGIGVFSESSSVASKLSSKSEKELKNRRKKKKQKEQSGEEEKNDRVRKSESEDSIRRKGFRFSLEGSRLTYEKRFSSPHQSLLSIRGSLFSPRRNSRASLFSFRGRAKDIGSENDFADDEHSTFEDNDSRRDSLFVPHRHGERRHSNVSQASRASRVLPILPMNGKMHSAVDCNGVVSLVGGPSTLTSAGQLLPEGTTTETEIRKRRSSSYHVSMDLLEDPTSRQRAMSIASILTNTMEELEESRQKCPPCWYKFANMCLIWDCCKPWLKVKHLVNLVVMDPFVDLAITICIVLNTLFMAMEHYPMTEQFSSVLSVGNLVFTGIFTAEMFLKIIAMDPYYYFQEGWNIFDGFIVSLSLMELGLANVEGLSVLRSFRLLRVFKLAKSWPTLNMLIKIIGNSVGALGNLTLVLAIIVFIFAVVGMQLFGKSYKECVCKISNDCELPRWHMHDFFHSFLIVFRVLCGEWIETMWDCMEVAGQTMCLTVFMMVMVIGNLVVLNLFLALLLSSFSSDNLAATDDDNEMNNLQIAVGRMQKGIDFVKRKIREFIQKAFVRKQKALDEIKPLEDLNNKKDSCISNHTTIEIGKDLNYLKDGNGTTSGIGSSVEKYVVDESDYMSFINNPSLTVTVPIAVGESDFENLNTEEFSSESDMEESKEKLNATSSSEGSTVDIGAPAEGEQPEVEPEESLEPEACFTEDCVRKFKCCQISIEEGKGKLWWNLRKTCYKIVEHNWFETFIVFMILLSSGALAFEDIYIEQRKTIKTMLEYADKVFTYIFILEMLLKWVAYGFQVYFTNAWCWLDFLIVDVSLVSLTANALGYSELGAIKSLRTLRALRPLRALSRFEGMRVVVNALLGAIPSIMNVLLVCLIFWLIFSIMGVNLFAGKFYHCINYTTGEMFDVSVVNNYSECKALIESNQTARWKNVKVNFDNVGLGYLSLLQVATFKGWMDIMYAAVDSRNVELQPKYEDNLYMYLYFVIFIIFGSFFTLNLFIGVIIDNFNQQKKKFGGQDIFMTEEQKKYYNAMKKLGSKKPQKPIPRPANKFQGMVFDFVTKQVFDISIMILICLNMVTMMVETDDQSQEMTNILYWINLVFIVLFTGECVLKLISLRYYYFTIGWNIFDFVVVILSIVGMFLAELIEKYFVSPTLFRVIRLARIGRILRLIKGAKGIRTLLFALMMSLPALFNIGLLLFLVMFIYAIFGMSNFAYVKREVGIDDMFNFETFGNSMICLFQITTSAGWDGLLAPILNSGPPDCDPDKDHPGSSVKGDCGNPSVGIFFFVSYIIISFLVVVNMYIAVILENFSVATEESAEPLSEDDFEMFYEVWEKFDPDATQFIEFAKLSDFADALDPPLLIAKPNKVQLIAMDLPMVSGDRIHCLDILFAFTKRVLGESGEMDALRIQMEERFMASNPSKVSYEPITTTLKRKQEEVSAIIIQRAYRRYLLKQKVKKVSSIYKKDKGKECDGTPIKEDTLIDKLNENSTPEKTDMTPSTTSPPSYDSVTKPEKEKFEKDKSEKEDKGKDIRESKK

Row | Compound | inhibition (Rattus norvegicus [1]) | other results
1 | O=C1NC(=O)C(CCCCCC2CO2)(c2cccc(Cl)c2)N1 (centres undefined) | 28% | –
2 | CN(C)c1cccc2c(S(=O)(=O)NCCCCCC3(c4cccc(Cl)c4)NC(=O)NC3=O)cccc12 (centres undefined) | 86% | Drug uptake [2]: Active; inhibition [3]: 59%; Activity (Rattus norvegicus [4]): Active; Activity (Rattus norvegicus [5]): Active; Activity (Rattus norvegicus [6]): inactive; Activity (Rattus norvegicus [7]): inactive
3 | CCCCCCCC(O)(c1cccc(Cl)c1)c1cccc(OC)c1 (centres undefined) | 51% | –
4 | CCCCCCCC(O)(c1cccc(Cl)c1)c1cc(F)cc(OC)c1 (centres undefined) | 56% | –
5 | C#CC(O)(CCCCCCC)c1cccc(Cl)c1 (centres undefined) | 78% | –
6 | CCCCCCCC1(c2cccc(Cl)c2)NC(=S)NC1=O (centres undefined) | 67% | –
7 | C#C/C(=C\CCCCCC)c1cccc(Cl)c1 | 32% | –
8 | CCCCCCCC(O)(c1cccc(Cl)c1)c1ccc(C)cn1 (centres undefined) | 41% | –
9 | CCCCCCCC1(c2cccc(Cl)c2)NC(SC)=NC1=O (centres undefined) | 51% | –
10 | CCCCCCCC1(c2cccc(Cl)c2)NC(=O)N(Cc2ccccc2)C1=O (centres undefined) | 72% | –
11 | CCCCCCCC1(c2cccc(Cl)c2)NC(=O)N(Cc2cccc(F)c2)C1=O (centres undefined) | 71% | –
12 | CCCCCCCC(O)(c1cccc(Cl)c1)c1cc(C(F)(F)F)cc(C(F)(F)F)c1 (centres undefined) | 8% | –
13 | NCC1(CC(=O)O)CCCCC1 | – | Activity (Rattus norvegicus [8]): Active
14 | O=C1NC(=O)C(c2ccccc2)(c2ccccc2)N1 [PHENYTOIN] | 28% | Activity (Rattus norvegicus [6]): Active; Activity (Rattus norvegicus [7]): Active
15 | O=C1NC(=O)C(CCCCCC2CC2)(c2cccc(Cl)c2)N1 (centres undefined) | 87% | –
16 | CCCCCCCC(O)(c1cc(F)cc(F)c1)c1cccc(Cl)c1 (centres undefined) | 35% | –
17 | CCCCCCCC1(c2cccc(Cl)c2)C(=O)N=C(SC)N1C (centres undefined) | 18% | –

Row | Compound | inhibition (Rattus norvegicus [1]) | other results
18 | CCCCCCCC1(c2cccc(Cl)c2)NC(=O)N(CC2CC2)C1=O (centres undefined) | 78% | –
19 | C=CCCCCCC1(c2cccc(Cl)c2)NC(=O)N(CC=C)C1=O (centres undefined) | 72% | –
20 | CCCCCCCC1(c2cccc(Cl)c2)NC(=O)N(CCc2ccccc2)C1=O (centres undefined) | 17% | –
21 | C=CCN1C(=O)NC(CCCCCCC)(c2cccc(Cl)c2)C1=O (centres undefined) | 83% | –
22 | C=CCCCCCC(O)(C(N)=O)c1cccc(Cl)c1 (centres undefined) | 86% | –
23 | CCCCCCCC(O)(c1cccc(Cl)c1)c1ccccn1 (centres undefined) | 28% | –
24 | O=C1NC(=O)C(CCCOCc2ccccc2)(c2cccc(Cl)c2)N1 (centres undefined) | 71% | –
25 | C#CCN1C(=O)NC(CCCCCCC)(c2cccc(Cl)c2)C1=O (centres undefined) | 57% | –
26 | C=CCCCCCC1(c2cccc(Cl)c2)NC(=O)NC1=O (centres undefined) | 79% | –
27 | CCCCCCCC(O)(c1cccc(Cl)c1)c1ccc(F)c(F)c1 (centres undefined) | 42% | –
28 | CCCCCCCC(O)(C(N)=O)c1cccc(Cl)c1 (centres undefined) | 48% | –
29 | NC(=O)C(O)(CCCCOCc1ccccc1)c1cccc(Cl)c1 (centres undefined) | 52% | –
30 | CC(C)=CCC/C(C)=C/CC(O)(C(N)=O)c1cccc(Cl)c1 (centres undefined) | 84% | –
31 | CCCCCCCC1(c2cccc(Cl)c2)OC(C)(C)OC1=O (centres undefined) | 27% | –
32 | CCCCCCCC1(c2cccc(Cl)c2)NC(=O)NC1=O (centres undefined) | 70% | inhibition [3]: 31%; Activity (Rattus norvegicus [4]): Active; Activity (Rattus norvegicus [5]): Active
33 | CC(C)=CCCC(C)CCC(O)(C(N)=O)c1cccc(Cl)c1 (centres undefined) | 40% | –
